Assay results taken from ChEMBL document CHEMBL5649170, “Sustained microglial depletion with CSF1R inhibitor impairs parenchymal plaque development in an Alzheimer's disease model” (Nat Commun, 2019).
pIC50: −log10 of the molar value. The source made the active and inactive calls. No cut-off for these calls is given here.

Columns and labels:
[1] = biological target: RAC-beta serine/threonine-protein kinase (Homo sapiens, UniProt P31751); assay: Inhibition of AKT2 (unknown origin)
[2] = biological target: RAC-gamma serine/threonine-protein kinase (Homo sapiens, UniProt Q9Y243); assay: Inhibition of AKT3 (unknown origin)
Chain of RAC-gamma serine/threonine-protein kinase (Q9Y243 whole entry): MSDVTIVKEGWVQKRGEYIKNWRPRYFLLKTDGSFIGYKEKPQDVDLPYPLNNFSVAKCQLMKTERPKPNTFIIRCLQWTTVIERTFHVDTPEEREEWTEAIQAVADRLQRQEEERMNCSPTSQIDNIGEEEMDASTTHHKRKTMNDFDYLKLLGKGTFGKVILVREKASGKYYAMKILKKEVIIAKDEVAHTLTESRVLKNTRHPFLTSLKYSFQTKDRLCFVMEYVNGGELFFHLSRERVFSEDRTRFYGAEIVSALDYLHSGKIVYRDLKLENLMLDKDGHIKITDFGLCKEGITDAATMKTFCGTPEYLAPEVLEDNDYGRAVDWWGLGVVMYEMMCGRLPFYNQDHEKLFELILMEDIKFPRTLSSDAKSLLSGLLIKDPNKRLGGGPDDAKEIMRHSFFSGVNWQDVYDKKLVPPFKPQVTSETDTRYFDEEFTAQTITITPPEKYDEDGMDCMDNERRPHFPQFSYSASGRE

CDK7/Cyclin H/MNAT1 = CDK7/Cyclin H/MNAT1 (Homo sapiens, UniProt P50613); assay: Inhibition of CDK7/CyclinH/MNAT1 (unknown origin); assay type: protein-complex assay
[3] = biological target: Epidermal growth factor receptor (Homo sapiens, UniProt P00533); assay: Inhibition of EGFR (unknown origin)
Chain of Epidermal growth factor receptor (P00533 whole entry): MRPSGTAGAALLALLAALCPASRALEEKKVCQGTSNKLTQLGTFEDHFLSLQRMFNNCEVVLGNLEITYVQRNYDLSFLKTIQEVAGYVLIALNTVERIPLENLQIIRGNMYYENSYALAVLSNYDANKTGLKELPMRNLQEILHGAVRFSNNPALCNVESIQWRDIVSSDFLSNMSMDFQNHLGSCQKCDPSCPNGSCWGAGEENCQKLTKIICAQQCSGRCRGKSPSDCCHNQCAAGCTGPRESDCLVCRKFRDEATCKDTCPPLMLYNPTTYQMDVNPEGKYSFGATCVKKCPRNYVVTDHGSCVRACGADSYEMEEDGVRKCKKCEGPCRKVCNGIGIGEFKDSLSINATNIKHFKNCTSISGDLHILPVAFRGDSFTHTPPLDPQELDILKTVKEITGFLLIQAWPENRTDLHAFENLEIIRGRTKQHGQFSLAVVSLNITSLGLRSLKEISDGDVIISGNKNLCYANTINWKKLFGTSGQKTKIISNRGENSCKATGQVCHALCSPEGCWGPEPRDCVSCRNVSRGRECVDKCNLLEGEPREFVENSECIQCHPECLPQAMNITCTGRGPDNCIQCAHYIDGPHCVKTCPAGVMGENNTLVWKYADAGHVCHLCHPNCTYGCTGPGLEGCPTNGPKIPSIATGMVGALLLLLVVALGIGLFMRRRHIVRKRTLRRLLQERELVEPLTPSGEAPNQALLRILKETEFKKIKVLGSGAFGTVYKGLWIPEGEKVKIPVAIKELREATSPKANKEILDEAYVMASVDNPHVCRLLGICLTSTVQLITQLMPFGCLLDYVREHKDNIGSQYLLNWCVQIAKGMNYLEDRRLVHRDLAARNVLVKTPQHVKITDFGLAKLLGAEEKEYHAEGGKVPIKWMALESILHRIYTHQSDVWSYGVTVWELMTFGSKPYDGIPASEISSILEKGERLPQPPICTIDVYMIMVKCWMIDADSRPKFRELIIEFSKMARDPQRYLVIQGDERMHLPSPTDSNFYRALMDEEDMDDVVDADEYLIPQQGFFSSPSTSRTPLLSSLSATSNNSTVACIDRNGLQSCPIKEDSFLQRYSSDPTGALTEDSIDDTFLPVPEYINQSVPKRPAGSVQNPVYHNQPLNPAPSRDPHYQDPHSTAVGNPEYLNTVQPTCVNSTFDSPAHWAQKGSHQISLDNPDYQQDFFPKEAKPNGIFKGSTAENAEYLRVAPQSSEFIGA

Ephrin type-B receptor 4 = Ephrin type-B receptor 4 (Homo sapiens, UniProt P54760); assay: Inhibition of EPHB4 (unknown origin)
Chain of Ephrin type-B receptor 4 (P54760 whole entry): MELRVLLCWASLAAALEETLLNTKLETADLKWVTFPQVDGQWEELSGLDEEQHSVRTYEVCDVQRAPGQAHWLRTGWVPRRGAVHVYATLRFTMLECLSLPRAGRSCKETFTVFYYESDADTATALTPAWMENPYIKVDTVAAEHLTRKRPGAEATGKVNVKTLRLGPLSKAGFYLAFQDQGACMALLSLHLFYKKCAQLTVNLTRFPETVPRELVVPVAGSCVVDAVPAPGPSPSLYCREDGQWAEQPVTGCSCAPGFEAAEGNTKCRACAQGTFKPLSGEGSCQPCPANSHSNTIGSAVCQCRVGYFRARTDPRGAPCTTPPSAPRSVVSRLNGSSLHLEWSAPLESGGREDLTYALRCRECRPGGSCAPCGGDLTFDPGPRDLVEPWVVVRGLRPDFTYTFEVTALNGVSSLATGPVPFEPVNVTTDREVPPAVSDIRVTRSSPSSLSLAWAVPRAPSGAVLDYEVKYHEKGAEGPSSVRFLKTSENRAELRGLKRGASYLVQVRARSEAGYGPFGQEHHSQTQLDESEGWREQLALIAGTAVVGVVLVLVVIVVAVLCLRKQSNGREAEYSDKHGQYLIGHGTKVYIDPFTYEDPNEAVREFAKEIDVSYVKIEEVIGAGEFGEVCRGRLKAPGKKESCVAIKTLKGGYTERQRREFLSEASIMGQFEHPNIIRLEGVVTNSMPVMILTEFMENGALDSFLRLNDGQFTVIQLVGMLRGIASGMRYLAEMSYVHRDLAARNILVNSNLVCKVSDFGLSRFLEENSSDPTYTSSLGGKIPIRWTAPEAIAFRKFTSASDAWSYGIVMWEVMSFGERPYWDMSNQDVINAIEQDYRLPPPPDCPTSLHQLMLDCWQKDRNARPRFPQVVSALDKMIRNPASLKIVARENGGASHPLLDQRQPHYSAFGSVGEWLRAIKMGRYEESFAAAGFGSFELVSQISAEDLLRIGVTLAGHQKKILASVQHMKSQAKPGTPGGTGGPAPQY

[4] = biological target: Fibroblast growth factor receptor 3 (Homo sapiens, UniProt P22607); assay: Inhibition of FGFR3 (unknown origin)
[5] = biological target: Tyrosine-protein kinase Fgr (Homo sapiens, UniProt P09769); assay: Inhibition of FGR (unknown origin)
Chain of Tyrosine-protein kinase Fgr (P09769 whole entry): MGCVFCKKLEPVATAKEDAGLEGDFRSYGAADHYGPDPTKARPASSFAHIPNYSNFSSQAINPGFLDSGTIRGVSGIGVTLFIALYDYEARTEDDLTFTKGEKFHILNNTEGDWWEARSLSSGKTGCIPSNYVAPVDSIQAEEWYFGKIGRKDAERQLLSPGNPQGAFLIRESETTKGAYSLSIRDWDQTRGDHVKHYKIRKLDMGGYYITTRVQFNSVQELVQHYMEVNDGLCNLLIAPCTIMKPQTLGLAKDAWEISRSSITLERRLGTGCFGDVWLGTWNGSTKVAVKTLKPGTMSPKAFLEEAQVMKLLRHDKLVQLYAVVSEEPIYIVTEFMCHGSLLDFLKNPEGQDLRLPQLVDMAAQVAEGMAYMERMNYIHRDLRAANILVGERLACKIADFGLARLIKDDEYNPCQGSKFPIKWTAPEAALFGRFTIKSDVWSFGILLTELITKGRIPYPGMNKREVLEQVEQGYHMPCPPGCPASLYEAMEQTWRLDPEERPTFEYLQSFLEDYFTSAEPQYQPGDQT

[6] = biological target: Inhibitor of nuclear factor kappa-B kinase subunit beta (Homo sapiens, UniProt O14920); assay: Inhibition of IKBKB (unknown origin)
[7] = biological target: Tyrosine-protein kinase Lck (Homo sapiens, UniProt P06239); assay: Inhibition of LCK (unknown origin)
[8] = biological target: Mitogen-activated protein kinase 3 (Homo sapiens, UniProt P27361); assay: Inhibition of MAPK3 (unknown origin)
[9] = biological target: MAP kinase-activated protein kinase 5 (Homo sapiens, UniProt Q8IW41); assay: Inhibition of MAPKAPK5 (unknown origin)
[10] = biological target: Serine/threonine-protein kinase MARK1 (Homo sapiens, UniProt Q9P0L2); assay: Inhibition of MARK1 (unknown origin)
Chain of Serine/threonine-protein kinase MARK1 (Q9P0L2 whole entry): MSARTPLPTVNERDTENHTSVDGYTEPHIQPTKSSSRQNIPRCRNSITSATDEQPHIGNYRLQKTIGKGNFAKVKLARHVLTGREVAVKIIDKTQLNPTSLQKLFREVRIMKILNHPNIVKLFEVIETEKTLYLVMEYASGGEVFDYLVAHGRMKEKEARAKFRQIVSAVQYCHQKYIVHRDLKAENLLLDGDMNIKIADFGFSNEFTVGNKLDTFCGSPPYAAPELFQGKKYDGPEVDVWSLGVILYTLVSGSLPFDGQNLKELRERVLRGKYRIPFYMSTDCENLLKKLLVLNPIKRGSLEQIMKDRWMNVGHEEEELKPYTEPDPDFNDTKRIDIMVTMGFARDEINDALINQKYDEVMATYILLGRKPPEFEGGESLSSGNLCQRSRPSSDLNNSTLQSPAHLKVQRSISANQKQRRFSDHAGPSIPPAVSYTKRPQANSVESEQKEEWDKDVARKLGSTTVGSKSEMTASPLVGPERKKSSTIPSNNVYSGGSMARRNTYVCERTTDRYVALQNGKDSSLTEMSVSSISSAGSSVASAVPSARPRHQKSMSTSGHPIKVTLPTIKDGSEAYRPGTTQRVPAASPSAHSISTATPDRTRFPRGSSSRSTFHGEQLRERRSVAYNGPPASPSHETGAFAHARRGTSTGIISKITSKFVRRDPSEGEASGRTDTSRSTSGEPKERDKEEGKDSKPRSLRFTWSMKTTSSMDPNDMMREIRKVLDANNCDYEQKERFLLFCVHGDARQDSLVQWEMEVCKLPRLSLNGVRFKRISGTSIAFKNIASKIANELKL

[11] = biological target: Serine/threonine-protein kinase Nek2 (Homo sapiens, UniProt P51955); assay: Inhibition of NEK2 (unknown origin)
Chain of Serine/threonine-protein kinase Nek2 (P51955 whole entry): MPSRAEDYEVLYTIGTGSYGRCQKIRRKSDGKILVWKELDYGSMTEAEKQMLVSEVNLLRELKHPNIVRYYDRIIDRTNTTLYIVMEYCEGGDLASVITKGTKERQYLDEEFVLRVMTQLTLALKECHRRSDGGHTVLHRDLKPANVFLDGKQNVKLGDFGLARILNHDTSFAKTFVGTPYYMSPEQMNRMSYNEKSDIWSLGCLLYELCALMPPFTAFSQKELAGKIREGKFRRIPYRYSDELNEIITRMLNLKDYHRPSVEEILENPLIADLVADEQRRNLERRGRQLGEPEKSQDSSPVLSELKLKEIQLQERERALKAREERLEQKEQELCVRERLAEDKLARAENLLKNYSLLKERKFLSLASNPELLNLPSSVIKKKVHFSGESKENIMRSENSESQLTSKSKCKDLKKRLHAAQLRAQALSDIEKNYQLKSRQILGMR

[12] = biological target: Protein kinase C beta type (Homo sapiens, UniProt P05771); assay: Inhibition of PRKCB2 (unknown origin)
[13] = biological target: Protein kinase C delta type (Homo sapiens, UniProt Q05655); assay: Inhibition of PRKCD (unknown origin)
[14] = biological target: Proto-oncogene tyrosine-protein kinase receptor Ret (Homo sapiens, UniProt P07949, Y791F); assay: Inhibition of RET Y791F mutant (unknown origin)
[15] = biological target: Ribosomal protein S6 kinase alpha-5 (Homo sapiens, UniProt O75582); assay: Inhibition of RPS6KA5 (unknown origin)
[16] = biological target: Serine/threonine-protein kinase 25 (Homo sapiens, UniProt O00506); assay: Inhibition of STK25 (unknown origin)
Chain of Serine/threonine-protein kinase 25 (O00506 whole entry): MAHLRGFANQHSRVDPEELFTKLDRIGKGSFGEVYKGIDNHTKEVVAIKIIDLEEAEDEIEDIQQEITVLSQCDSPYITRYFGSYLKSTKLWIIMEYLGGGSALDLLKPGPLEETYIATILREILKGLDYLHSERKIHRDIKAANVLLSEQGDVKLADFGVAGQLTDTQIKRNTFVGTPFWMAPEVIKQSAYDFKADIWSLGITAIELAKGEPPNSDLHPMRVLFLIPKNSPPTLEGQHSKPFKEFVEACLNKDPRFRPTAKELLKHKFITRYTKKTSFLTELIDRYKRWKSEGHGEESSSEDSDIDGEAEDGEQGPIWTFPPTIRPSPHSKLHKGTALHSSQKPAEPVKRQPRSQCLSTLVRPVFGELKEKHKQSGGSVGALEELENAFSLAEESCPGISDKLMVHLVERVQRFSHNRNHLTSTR

[17] = AUC (0 to infinity) in mouse at 1.92 mg/kg, iv administered as single dose; assay type: ADME, organism-based; conditions: in vivo
[18] = Half-life in monkey at 1.35 mg/kg, iv administered as single dose; assay type: ADME, organism-based, Macaca mulatta; conditions: rhesus monkey, in vivo
[19] = Cmax in mouse at 45 mg/kg, po administered as single dose via gavage; assay type: ADME, organism-based; conditions: in vivo
[20] = Cmax in dog at 45 mg/kg, po administered as single dose via gavage; assay type: ADME, organism-based, Canis lupus familiaris; conditions: in vivo
[21] = Oral bioavailability in male rat at 45 mg/kg administered as single via gavage; assay type: ADME, organism-based; conditions: in vivo
[22] = Toxicity in wildtype mouse assessed as time spent in open arm at 1200 ppm administered as rodent chow for 10 to 24 weeks by Elevated plus maze test (reference value: 8.7 to 179.9 sec); conditions: in vivo, po, time 10-24 weeks
Mus musculus [23] = assay: Effect on APP processing pathway in 5XFAD mouse assessed as C99 protein signal intensity in cortex at 1200 ppm administered as rodent starting from 1.5 months and measured after 7 months (reference value: 49.412 to 179.884 %); assay type: functional; conditions: route po, time 5.5 months, 4015 h
Mus musculus [24] = assay: (§1) Antialzheimer activity in 5XFAD mouse assessed as ApoE immunoreactivity by measuring ApoE intensity of plaque core in thalamus at 1200 ppm administered as rodent chow starting from 1.5 months and measured after 7 months by immunolabeling based confocal microscopic analysis (reference value: 6.13 to 122.68 a.u.); assay type: functional; conditions: route po, time 5.5 months, 4015 h
Mus musculus [25] = assay: Antialzheimer activity in 5XFAD mouse assessed as ApoE immunoreactivity by measuring reduction in core ApoE in cortex at 1200 ppm administered as rodent chow starting from 1.5 months and measured after 7 months by immunolabeling based confocal microscopic analysis relative to control; assay type: functional; parameters: scale not given: the % may be the effect or the level left; conditions: route po, time 5.5 months, 4015 h
Mus musculus [26] = assay: as §1, with “APP volume per number” for “ApoE intensity”, “Thio-S positive deposits” for “plaque core in thalamus”, “6.415” for “6.13”, “29.760 microm3)” for “122.68 a.u.)”; assay type: functional; conditions: route po, time 5.5 months, 4015 h
[27] = Effect on Csf1r RPKM gene expression in 5XFAD mouse thalamus at 1200 ppm administered as rodent chow starting from 1.5 months and measured after 7 months by RNA-Seq analysis (reference value: 27.112 to 32.871 RPKM); assay type: functional; conditions: route po, time 5.5 months, 4015 h
[28] = Effect on Ctsz gene expression in 5XFAD mouse hippocampus at 1200 ppm administered as rodent chow starting from 1.5 months and measured after 7 months by RNA-Seq analysis (reference value: 34.576 to 51.120 RPKM); assay type: functional; conditions: route po, time 5.5 months, 4015 h
[29] = Effect on Itgax gene expression in wild type mouse cortex at 1200 ppm administered as rodent chow starting from 1.5 months and measured after 7 months by RNA-Seq analysis (reference value: 0.069 to 0.218 RPKM); assay type: functional; conditions: route po, time 5.5 months, 4015 h
[30] = Prevention of Dusp5 gene downregulation in 5XFAD mouse hippocampus assessed as percent change in Reads Per kilo base per Million mapped reads at 1200 ppm administered as rodent chow starting from 1.5 months and measured after 7 months by RNA-Seq analysis (reference value: 41.082 to 74.744 %); assay type: functional; conditions: route po, time 5.5 months, 4015 h
Mus musculus [31] = assay: Prevention of Fcrls gene upregulation in 5XFAD mouse hippocampus at 1200 ppm administered as rodent chow starting from 1.5 months and measured after 7 months by Nanostring analysis; assay type: functional, tissue-based; conditions: route po, time 5.5 months
Mus musculus [32] = assay: Prevention of Nell2 gene downregulation in 5XFAD mouse hippocampus at 1200 ppm administered as rodent chow starting from 1.5 months and measured after 7 months by Nanostring analysis; assay type: functional, tissue-based; conditions: route po, time 5.5 months
[33] = Drug concentration in wildtype mouse brain at 75 ppm administered as rodent chow starting from 1.5 months and measured after 5 months; assay type: ADME, tissue-based; conditions: route po, time 3.5 months, read-out: Ct
How it was run: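 WT or 5xFAD mice were fed PLX3397 in AIN-76A chow at 600 ppm or 75 ppm from 1.5 to 5 months of age. Terminal brain and plasma drug concentrations were determined at study end.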

Mus musculus [34] = assay: Antialzheimer activity in 5XFAD mouse assessed as microglial numbers by measuring number of Iba positive cells per FOV in […] cortex at 75 ppm administered as rodent chow starting from 1.5 months and measured after 5 months by immunolabeling based confocal microscopic analysis (reference value: 176 to 654); assay type: functional; conditions: route po, time 3.5 months, 2555 h
How it was run: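 5xFAD mice fed PLX3397 at 75 ppm in AIN-76A chow from 1.5 to 5 months of age; retrosplenial and somatosensory cortex sections stained with Thio-S and immunolabeled for IBA1; confocal imaging, IBA1+ cells and plaques quantified per region; two-tailed independent t-test, n = 4–5 per group, mean ± SEM.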

Mus musculus [35] = assay: Antialzheimer activity in 5XFAD mouse assessed as number of plaques per FOV in […] cortex at 75 ppm administered as rodent chow starting from 1.5 months and measured after 5 months by immunolabeling based confocal microscopic analysis (reference value: […] to […]); assay type: functional; conditions: route po, time 3.5 months, 2555 h

## COc1ncc(F)cc1CNc1ccc(Cc2c[nH]c3ncc(C)cc23)c(F)n1 [PLX-5622]
[1]
  pIC50: < 6.00
[2]
  pIC50: < 6.00
CDK7/Cyclin H/MNAT1
  pIC50: < 6.00
[3]
  pIC50: < 6.00
Ephrin type-B receptor 4
  pIC50: < 6.00
[4]
  pIC50: < 6.00
[5]
  pIC50: < 6.00
[6]
  pIC50: < 6.00
[7]
  pIC50: < 6.00
[8]
  pIC50: < 6.00
[9]
  pIC50: < 6.00
[10]
  pIC50: < 6.00
[11]
  pIC50: < 6.00
[12]
  pIC50: < 6.00
[13]
  pIC50: < 6.00
[14]
  pIC50: < 6.00
[15]
  pIC50: < 6.00
[16]
  pIC50: < 6.00
[17]
  AUC(0-inf): 15500 ng·h/mL
[18]
  half-life: 2.2 h
[19]
  Cmax: 26300 ng/mL
[20]
  Cmax: 3630 ng/mL
[21]
  bioavailability: 95%
[22]
  Time: 11.9 s
Mus musculus [23]
  Activity: 75.956%
Mus musculus [24]
  Flu intensity: 0.77 a.u.
Mus musculus [25]
  Activity: ~50%
Mus musculus [26]
  Activity: 10.459 um3
[27]
  Activity: 0.221 RPKM
[28]
  Activity: 16.426 RPKM
[29]
  Activity: 0 RPKM
[30]
  Activity: 83.733%
Mus musculus [31]
  Activity: Active
Mus musculus [32]
  Activity: Active

## FC(F)(F)c1ccc(CNc2ccc(Cc3c[nH]c4ncc(Cl)cc34)cn2)cn1 [PEXIDARTINIB]
[33]
  concentration at 2555 h: 300 nM
Mus musculus [34]
  Activity: 229
Mus musculus [35]
  Activity: 34
